Experimental data: ChEMBL document CHEMBL3351631, “Towards the next generation of dual Bcl-2/Bcl-xL inhibitors” (Bioorg Med Chem Lett, 2014)
In brackets after ≈: the same amount, converted by molar mass.

Tests used:
[1] = target: Apoptosis regulator Bcl-2 (Homo sapiens, UniProt P10415); assay: Inhibition of c-terminal 6xHis-tagged Bcl-2 (amino acids 1 to 204) (unknown origin) preincubated for 1 hr prior to substrate addition measured after 20 mins by fluorescence polarization assay
Bcl-2-like protein 1 = Bcl-2-like protein 1 (Homo sapiens, UniProt Q07817); assay: Inhibition of c-terminal 6xHis-tagged Bcl-xL (amino acids 1 to 209) (unknown origin) preincubated for 1 hr prior to substrate addition measured after 20 mins by fluorescence polarization assay
How it was run: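 Bcl-xL (aa 1–209, C-terminal 6xHis) at 0.8 nM preincubated 1 h with serial antagonist dilutions, then 2 nM FITC-labelled Bim BH3 peptide tracer added; buffer 20 mM HEPES pH 7.5, 1 mM DTT, 0.005% Tween-20, 50 mM NaCl.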

RS4-11 = assay: Induction of apoptosis in human RS4:11 cells overexpressing BCL-2 assessed as caspase 3/7 activation after 6 hrs by quantitative luminescence assay; assay type: functional, cell-based; details: RS4-11, 6 h
How it was run: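 RS4;11 cells seeded 10,000/well in RPMI with 10% FBS; after 16 h, compound added in duplicate for 6 h at 37 °C. Equal volume of Caspase-Glo 3/7 reagent added, 1 h, luminescence read. DMSO set minimum and ABT-263 maximum caspase activity. EC50 averaged from at least two experiments.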

[2] = Equilibrium solubility of the compound at pH 7.4; assay type: physicochemical; details: buffer
[3] = Dissociation constant, pKa of the compound; assay type: physicochemical

Chain of Bcl-2-like protein 1 (Q07817 whole entry, the tested form may be a part): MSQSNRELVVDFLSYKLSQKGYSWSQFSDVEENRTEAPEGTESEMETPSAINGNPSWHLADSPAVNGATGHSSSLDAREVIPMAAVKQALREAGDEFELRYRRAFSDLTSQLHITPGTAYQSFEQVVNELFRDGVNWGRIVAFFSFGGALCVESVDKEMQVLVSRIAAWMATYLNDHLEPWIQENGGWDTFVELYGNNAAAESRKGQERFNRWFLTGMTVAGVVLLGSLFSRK
Chain of Apoptosis regulator Bcl-2 (P10415 whole entry, the tested form may be a part): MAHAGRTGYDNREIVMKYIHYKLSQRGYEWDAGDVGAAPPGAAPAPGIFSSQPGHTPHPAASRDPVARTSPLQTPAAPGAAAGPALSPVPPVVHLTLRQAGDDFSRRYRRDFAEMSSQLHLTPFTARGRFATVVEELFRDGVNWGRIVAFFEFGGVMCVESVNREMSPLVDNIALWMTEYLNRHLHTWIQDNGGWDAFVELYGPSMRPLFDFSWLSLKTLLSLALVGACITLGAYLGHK

Row | Structure (SMILES) | IC50 [1] | IC50 (Bcl-2-like protein 1) | EC50 (RS4-11) | solubility thermodynamic [2] | pKa [3]
1 | CN(C)C(=O)COc1ccc(-c2ccc(Cl)cc2)c(CN2CCN(c3ccc(C(=O)NS(=O)(=O)c4ccc(N[C@H](CCN5CCOCC5)CSc5ccccc5)c(S(=O)(=O)C(F)(F)F)c4)cc3)CC2)c1 | < 10 nM | < 10 nM | 51 nM | 2 µM (≈ 2.09 µg/mL) | –
2 | O=C(NS(=O)(=O)c1ccc(N[C@H](CCN2CCOCC2)CSc2ccccc2)c(S(=O)(=O)C(F)(F)F)c1)c1ccc(N2CCC(S(=O)(=O)c3ccccc3-c3ccc(Cl)cc3)CC2)cc1 | 87 nM | 21 nM | > 1100 nM | 27 µM (≈ 26.8 µg/mL) | –
3 | O=C(NS(=O)(=O)c1ccc(N[C@H](CCN2CCOCC2)CSc2ccccc2)c(S(=O)(=O)C(F)(F)F)c1)c1ccc(N2CCN(Cc3ccncc3-c3ccc(Cl)cc3)CC2)cc1 | < 10 nM | 15 nM | 201 nM | – | –
4 | O=C(NS(=O)(=O)c1ccc(N[C@H](CCN2CCOCC2)CSc2ccccc2)c(S(=O)(=O)C(F)(F)F)c1)c1ccc(N2CCN(Cc3cccnc3-c3ccc(Cl)cc3)CC2)cc1 | 26 nM | 25 nM | 374 nM | – | –
5 | O=C(NS(=O)(=O)c1ccc(N[C@H](CCN2CCOCC2)CSc2ccccc2)c(S(=O)(=O)C(F)(F)F)c1)c1ccc(N2CCN(Cc3cn[nH]c3-c3ccc(Cl)cc3)CC2)cc1 | 40 nM | 38 nM | > 10000 nM | < 1 µM | –
6 | Cn1ncc(CN2CCN(c3ccc(C(=O)NS(=O)(=O)c4ccc(N[C@H](CCN5CCOCC5)CSc5ccccc5)c(S(=O)(=O)C(F)(F)F)c4)cc3)CC2)c1-c1ccc(Cl)cc1 | < 10 nM | < 10 nM | 420 nM | < 1 µM | –
7 | CN(C)C(=O)COc1cccc(-c2ccc(Cl)cc2)c1CN1CCN(c2ccc(C(=O)NS(=O)(=O)c3ccc(N[C@H](CCN4CCOCC4)CSc4ccccc4)c(S(=O)(=O)C(F)(F)F)c3)cc2)CC1 | < 10 nM | < 10 nM | 18 nM | < 1 µM | –
8 | CN(C)CCOc1cccc(-c2ccc(Cl)cc2)c1CN1CCN(c2ccc(C(=O)NS(=O)(=O)c3ccc(N[C@H](CCN4CCOCC4)CSc4ccccc4)c(S(=O)(=O)C(F)(F)F)c3)cc2)CC1 | < 10 nM | – | 4 nM | < 1 µM | –
9 | CN(C)CCOc1ccc(-c2ccc(Cl)cc2)c(CN2CCN(c3ccc(C(=O)NS(=O)(=O)c4ccc(N[C@H](CCN5CCOCC5)CSc5ccccc5)c(S(=O)(=O)C(F)(F)F)c4)cc3)CC2)c1 | < 10 nM | < 10 nM | 23 nM | < 1 µM | –
10 | O=C(NS(=O)(=O)c1ccc(N[C@H](CCN2CCOCC2)CSc2ccccc2)c(S(=O)(=O)C(F)(F)F)c1)c1ccc(N2CCN(Cc3ccccc3-c3ccc(Cl)cc3)CC2)cc1 | 11 nM | 16 nM | 11 nM | 14 µM (≈ 13.2 µg/mL) | –
11 | N=C(NS(=O)(=O)c1ccc(N[C@H](CCN2CCOCC2)CSc2ccccc2)c(S(=O)(=O)C(F)(F)F)c1)c1ccc(N2CCN(Cc3ccccc3-c3ccc(Cl)cc3)CC2)cc1 | 19 nM | 63 nM | > 3190 nM | < 1 µM | –
12 | O=C(NS(=O)(=O)c1ccc(N[C@H](CCN2CCOCC2)CSc2ccccc2)c(S(=O)(=O)C(F)(F)F)c1)c1ccc(N2CCN(Cc3ccccc3-c3ccc(Cl)cc3)CC2)nn1 | 270 nM | 378 nM | 563 nM | 38 µM (≈ 35.9 µg/mL) | 3.6
13 | O=C(NS(=O)(=O)c1ccc(N[C@H](CCN2CCOCC2)CSc2ccccc2)c(S(=O)(=O)C(F)(F)F)c1)c1cnc(N2CCN(Cc3ccccc3-c3ccc(Cl)cc3)CC2)nc1 | 18 nM | 39 nM | 177 nM | 3 µM (≈ 2.83 µg/mL) | 3.5
14 | O=C(NS(=O)(=O)c1ccc(N[C@H](CCN2CCOCC2)CSc2ccccc2)c(S(=O)(=O)C(F)(F)F)c1)c1csc(N2CCN(Cc3ccccc3-c3ccc(Cl)cc3)CC2)n1 | 119 nM | 98 nM | 385 nM | 2 µM (≈ 1.9 µg/mL) | 2.6
15 | O=C(NS(=O)(=O)c1ccc(N[C@H](CCN2CCOCC2)CSc2ccccc2)c(S(=O)(=O)C(F)(F)F)c1)c1ccc(N2CC3(CN(Cc4ccccc4-c4ccc(Cl)cc4)C3)C2)cc1 | > 468 nM | 77 nM | 610 nM | < 1 µM | –
16 | O=C(NS(=O)(=O)c1ccc(N[C@H](CCN2CCOCC2)CSc2ccccc2)c(S(=O)(=O)C(F)(F)F)c1)c1ccc(P2(=O)CCN(Cc3ccccc3-c3ccc(Cl)cc3)CC2)cc1 | > 1100 nM | 308 nM | > 1100 nM | 4 µM (≈ 3.9 µg/mL) | –
17 | O=C(NS(=O)(=O)c1ccc(N[C@H](CCN2CCOCC2)CSc2ccccc2)c(S(=O)(=O)C(F)(F)F)c1)c1ccc(N2CCP(=O)(Cc3ccccc3-c3ccc(Cl)cc3)CC2)cc1 | 54 nM | 18 nM | > 1100 nM | 21 µM (≈ 20.5 µg/mL) | –
18 | O=C(NS(=O)(=O)c1ccc(N[C@H](CCN2CCOCC2)CSc2ccccc2)c(S(=O)(=O)C(F)(F)F)c1)c1ccc(N2CCC(Oc3ccccc3-c3ccc(Cl)cc3)CC2)cc1 | 250 nM | 38 nM | > 921 nM | 35 µM (≈ 33 µg/mL) | –
19 | O=C(NS(=O)(=O)c1ccc(N[C@H](CCN2CCOCC2)CSc2ccccc2)c(S(=O)(=O)C(F)(F)F)c1)c1ccc(N2CCC(C(=O)c3ccccc3-c3ccc(Cl)cc3)CC2)cc1 | 65 nM | < 10 nM | > 1100 nM | – | –
20 | O=C(NS(=O)(=O)c1ccc(N[C@H](CCN2CCOCC2)CSc2ccccc2)c(S(=O)(=O)C(F)(F)F)c1)c1ccc(N2CCC(Sc3ccccc3-c3ccc(Cl)cc3)CC2)cc1 | 61 nM | 31 nM | > 516 nM | 27 µM (≈ 25.9 µg/mL) | –
21 | O=C(NS(=O)(=O)c1ccc(N[C@H](CCN2CCOCC2)CSc2ccccc2)c(S(=O)(=O)C(F)(F)F)c1)c1ccc(N2CCC([S@@+]([O-])c3ccccc3-c3ccc(Cl)cc3)CC2)cc1 | 19 nM | 11 nM | 90 nM | 26 µM (≈ 25.4 µg/mL) | –
22 | O=C(NS(=O)(=O)c1ccc(N[C@H](CCN2CCOCC2)CSc2ccccc2)c(S(=O)(=O)C(F)(F)F)c1)c1ccc(N2CCC([S@+]([O-])c3ccccc3-c3ccc(Cl)cc3)CC2)cc1 | 545 nM | 54 nM | > 1100 nM | 12 µM (≈ 11.7 µg/mL) | –
23 | N#CC1(Cc2ccccc2-c2ccc(Cl)cc2)CCN(c2ccc(C(=O)NS(=O)(=O)c3ccc(N[C@H](CCN4CCOCC4)CSc4ccccc4)c(S(=O)(=O)C(F)(F)F)c3)cc2)CC1 | < 10 nM | < 10 nM | 504 nM | 2 µM (≈ 1.93 µg/mL) | –
24 | NCC1(Cc2ccccc2-c2ccc(Cl)cc2)CCN(c2ccc(C(=O)NS(=O)(=O)c3ccc(N[C@H](CCN4CCOCC4)CSc4ccccc4)c(S(=O)(=O)C(F)(F)F)c3)cc2)CC1 | < 10 nM | < 10 nM | 395 nM | < 1 µM | –
25 | CCOC(=O)C1(Cc2ccccc2-c2ccc(Cl)cc2)CCN(c2ccc(C(=O)NS(=O)(=O)c3ccc(N[C@H](CCN4CCOCC4)CSc4ccccc4)c(S(=O)(=O)C(F)(F)F)c3)cc2)CC1 | 17 nM | 30 nM | 1790 nM | < 1.5 µM | –
26 | O=C(NS(=O)(=O)c1ccc(N[C@H](CCN2CCOCC2)CSc2ccccc2)c(S(=O)(=O)C(F)(F)F)c1)c1ccc(N2CCC(CO)(Cc3ccccc3-c3ccc(Cl)cc3)CC2)cc1 | 59 nM | < 10 nM | 112 nM | 6 µM (≈ 5.83 µg/mL) | –
27 | O=C(NS(=O)(=O)c1ccc(N[C@H](CCN2CCOCC2)CSc2ccccc2)c(S(=O)(=O)C(F)(F)F)c1)c1ccc(N2CCN(Cc3ccccc3-c3ncc(Cl)cn3)CC2)cc1 | 21 nM | 21 nM | 3980 nM | < 1 µM | –
28 | CC1(C)CCC(c2ccc(Cl)cc2)=C(CN2CCN(c3ccc(C(=O)NS(=O)(=O)c4ccc(N[C@H](CCN5CCOCC5)CSc5ccccc5)c(S(=O)(=O)C(F)(F)F)c4)cc3)CC2)C1 [NAVITOCLAX] | – | – | 14 nM | – | –
